Measurements from ChEMBL document CHEMBL1124149 (1988).
In brackets after ≈: the same amount, converted by molar mass.

Experiments:
Format in all cases: functional
Cytomegalovirus [1] = experiment: In vitro minimum inhibitory concentration to inhibit CMV (Davis)-induced cytopathogenicity in HEL cells by 50%; conditions: Human betaherpesvirus 5
FM3A = experiment: Antitumor activity against murine mammary carcinoma FM3A cells; conditions: Mus musculus; read-out: MIC
Method in brief: (§1)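 Tumor cell proliferation assay. Murine leukemia L1210 and murine mammary carcinoma FM3A cells were grown in culture with the compound. The value is the concentration inhibiting cell proliferation by 50%.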

Human alphaherpesvirus 2 [2] = experiment: In vitro minimum inhibitory concentration to inhibit HSV-2 (196)-induced cytopathogenicity in PRK cells by 50%
Method in brief: (§2)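 Antiviral read-out was virus-induced cytopathogenicity in primary rabbit kidney (PRK) cell cultures. The value is the compound concentration needed to reduce cytopathogenicity by 50%.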

Human alphaherpesvirus 2 [3] = experiment: In vitro minimum inhibitory concentration to inhibit HSV-2 (G)-induced cytopathogenicity in PRK cells by 50%; method in brief: as §2
Human alphaherpesvirus 2 [4] = experiment: In vitro minimum inhibitory concentration to inhibit HSV-2 (Lyons)-induced cytopathogenicity in PRK cells by 50%; method in brief: as §2
Human alphaherpesvirus 1 [5] = experiment: In vitro minimum inhibitory concentration to inhibit HSV-1 (KOS)-induced cytopathogenicity in primary rabbit kidney cells by 50%; method in brief: as §2
Human alphaherpesvirus 1 [6] = experiment: In vitro minimum inhibitory concentration to inhibit HSV-1 (McIntyre)-induced cytopathogenicity in PRK cells by 50%; method in brief: as §2
Human alphaherpesvirus 1 [7] = experiment: In vitro minimum inhibitory concentration to inhibit thymidine deficient HSV-1 (B2006)-induced cytopathogenicity in PRK cells by 50%; method in brief: as §2
Human alphaherpesvirus 1 [8] = experiment: In vitro minimum inhibitory concentration to inhibit thymidine deficient HSV-1 (VMV 1837)- induced cytopathogenicity in PRK cells by 50%; method in brief: as §2
L1210 = experiment: Antitumor activity against murine leukemia L1210 cells; conditions: Mus musculus; read-out: MIC; method in brief: as §1
[9] = In vitro minimum inhibitory concentration to inhibit […] (incorporation of [methyl-3H]dThd) in PRK cells by 50%
Suid alphaherpesvirus 1 = experiment: In vitro minimum inhibitory concentration to inhibit SHV-1-induced cytopathogenicity in PRK cells by 50%; method in brief: as §2
Human alphaherpesvirus 3 [10] = experiment: In vitro minimum inhibitory concentration to inhibit VZV (Oka)-induced cytopathogenicity in HEL cells by 50%
Human alphaherpesvirus 3 [11] = experiment: In vitro minimum inhibitory concentration to inhibit VZV (YS)-induced cytopathogenicity in HEL cells by 50%
Human alphaherpesvirus 3 [12] = experiment: In vitro minimum inhibitory concentration to inhibit thymidine deficient VZV (YSR)-induced cytopathogenicity in HEL cells by 50%
Equid alphaherpesvirus 1 = experiment: In vitro minimum inhibitory concentration to inhibit EHV-1-induced cytopathogenicity in PRK cells by 50%; method in brief: as §2
[13] = system: Bovine alphaherpesvirus 1; experiment: In vitro minimum inhibitory concentration to inhibit BHV-1-induced cytopathogenicity in PRK cells by 50%; method in brief: as §2
Cytomegalovirus [14] = experiment: In vitro minimum inhibitory concentration to inhibit CMV (AD-169)-induced cytopathogenicity in HEL cells by 50%; conditions: Human betaherpesvirus 5
Human alphaherpesvirus 1 [15] = experiment: In vitro minimum inhibitory concentration to inhibit HSV-1 (F)-induced cytopathogenicity in primary rabbit kidney cells by 50%; method in brief: as §2

Row | SMILES | MIC (Cytomegalovirus [1]) | IC50 (FM3A) | MIC (Human alphaherpesvirus 2 [2]) | MIC (Human alphaherpesvirus 2 [3]) | MIC (Human alphaherpesvirus 2 [4]) | MIC (Human alphaherpesvirus 1 [5]) | MIC (Human alphaherpesvirus 1 [6]) | MIC (Human alphaherpesvirus 1 [7]) | MIC (Human alphaherpesvirus 1 [8]) | IC50 (L1210) | MIC ([9]; Oryctolagus cuniculus) | MIC (Suid alphaherpesvirus 1) | MIC (Human alphaherpesvirus 3 [10]) | MIC (Human alphaherpesvirus 3 [11]) | MIC (Human alphaherpesvirus 3 [12]) | MIC (Equid alphaherpesvirus 1) | MIC [13] | MIC (Cytomegalovirus [14]) | MIC (Human alphaherpesvirus 1 [15]) | MIC [9]
1 | Cn1c(N)nc2c(ncn2COCCO)c1=O | > 100 µg/mL | > 100 µg/mL | 2 µg/mL (≈ 8.36 µM) | 1 µg/mL (≈ 4.18 µM) | 2 µg/mL (≈ 8.36 µM) | 1 µg/mL (≈ 4.18 µM) | 2 µg/mL (≈ 8.36 µM) | 300 µg/mL (≈ 1250 µM) | 300 µg/mL (≈ 1250 µM) | > 100 µg/mL | > 400 µg/mL | 70 µg/mL (≈ 293 µM) | 20 µg/mL (≈ 83.6 µM) | 20 µg/mL (≈ 83.6 µM) | > 100 µg/mL | 10 µg/mL (≈ 41.8 µM) | > 400 µg/mL | > 100 µg/mL | 2 µg/mL (≈ 8.36 µM) | –
2 | Cc1cn2c([O-])c3c(nc2n1)[n+](COCCO)cn3C | > 100 µg/mL | > 100 µg/mL | 70 µg/mL (≈ 252 µM) | 70 µg/mL (≈ 252 µM) | 70 µg/mL (≈ 252 µM) | 70 µg/mL (≈ 252 µM) | 70 µg/mL (≈ 252 µM) | > 400 µg/mL | > 400 µg/mL | > 100 µg/mL | > 400 µg/mL | > 400 µg/mL | > 100 µg/mL | > 100 µg/mL | > 100 µg/mL | > 400 µg/mL | > 400 µg/mL | > 100 µg/mL | 70 µg/mL (≈ 252 µM) | –
3 | Cc1cn2c(O)c3ncn(COCCO)c3nc2n1 | > 100 µg/mL | > 100 µg/mL | 0.7 µg/mL (≈ 2.66 µM) | 0.7 µg/mL (≈ 2.66 µM) | 2 µg/mL (≈ 7.6 µM) | 2 µg/mL (≈ 7.6 µM) | 2 µg/mL (≈ 7.6 µM) | 400 µg/mL (≈ 1520 µM) | 400 µg/mL (≈ 1520 µM) | > 100 µg/mL | 257 µg/mL (≈ 976 µM) | > 400 µg/mL | 20 µg/mL (≈ 76 µM) | 20 µg/mL (≈ 76 µM) | > 100 µg/mL | 20 µg/mL (≈ 76 µM) | > 400 µg/mL | > 100 µg/mL | 2 µg/mL (≈ 7.6 µM) | –
4 | Cc1cn2c(=O)c3ncn(COCCO)c3nc2n1C | > 100 µg/mL | > 100 µg/mL | > 400 µg/mL | > 400 µg/mL | > 400 µg/mL | > 400 µg/mL | > 400 µg/mL | > 400 µg/mL | > 400 µg/mL | > 100 µg/mL | > 4000 µg/mL | > 400 µg/mL | > 100 µg/mL | > 100 µg/mL | > 100 µg/mL | > 400 µg/mL | > 400 µg/mL | > 100 µg/mL | > 400 µg/mL | –
5 | CNc1nc(O)c2ncn(COCCO)c2n1 | > 100 µg/mL | > 100 µg/mL | > 400 µg/mL | 300 µg/mL (≈ 1250 µM) | > 400 µg/mL | > 400 µg/mL | > 400 µg/mL | > 400 µg/mL | > 400 µg/mL | > 100 µg/mL | > 400 µg/mL | > 400 µg/mL | > 100 µg/mL | > 100 µg/mL | > 100 µg/mL | > 400 µg/mL | > 400 µg/mL | > 100 µg/mL | > 400 µg/mL | –
6 | Cn1c[n+](COCCO)c2nc(N)nc([O-])c21.O=S(=O)(O)O | > 100 µg/mL | > 100 µg/mL | 100 µg/mL | 40 µg/mL | 100 µg/mL | 70 µg/mL | 70 µg/mL | > 400 µg/mL | > 400 µg/mL | > 100 µg/mL | > 400 µg/mL | > 400 µg/mL | > 100 µg/mL | > 100 µg/mL | > 100 µg/mL | > 400 µg/mL | > 400 µg/mL | > 100 µg/mL | 70 µg/mL | –
7 | Nc1nc2c(ncn2COCCO)c(=O)[nH]1 [ACYCLOVIR] | 20 µg/mL (≈ 88.8 µM) | – | 0.07 µg/mL (≈ 0.311 µM) | 0.07 µg/mL (≈ 0.311 µM) | 0.2 µg/mL (≈ 0.888 µM) | 0.2 µg/mL (≈ 0.888 µM) | 0.2 µg/mL (≈ 0.888 µM) | 20 µg/mL (≈ 88.8 µM) | 20 µg/mL (≈ 88.8 µM) | – | – | 7 µg/mL (≈ 31.1 µM) | – | – | – | 0.2 µg/mL (≈ 0.888 µM) | 7 µg/mL (≈ 31.1 µM) | – | 0.1 µg/mL (≈ 0.444 µM) | 8 µg/mL (≈ 35.5 µM)
